Assay results from ChEMBL document CHEMBL3259573, “Optimization of 2-(3-(arylalkyl amino carbonyl) phenyl)-3-(2-methoxyphenyl)-4-thiazolidinone derivatives as potent antitumor growth and metastasis agents” (Eur J Med Chem, 2014).
pIC50: −log10 of the molar value. The source made the active and inactive calls. The calls are words filed in the database; no cut-off is given here.

Key:
[1] = tested on: MDA-MB-231; experiment: Antiproliferative activity against human MDA-MB-231 cells after 48 hrs by sulforhodamine B assay; type: functional, cell-based; conditions: MDA-MB-231, 48 h
In short: (§1)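 Cells kept in RPMI 1640 at 37 °C, 5% CO₂, and seeded 24 h before treatment, with DMSO as control. After 48 h, fixed with cold 50% TCA 1 h at 4 °C and stained with 0.4% SRB in 1% acetic acid for 10 min. Washed five times with 1% acetic acid, dye solubilized in 10 mM Tris base, OD read at 515 nm.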

[2] = tested on: A549; experiment: Antiproliferative activity against human A549 cells after 48 hrs by sulforhodamine B assay; type: functional, cell-based; conditions: A549, 48 h; in short: as §1
[3] = tested on: MDA-MB-231; experiment: Antimetastatic activity against human MDA-MB-231 cells assessed as inhibition of cell migration after 24 hrs by wound healing assay; type: functional, cell-based; conditions: for pIC50: MDA-MB-231, 24 h
In short: (§2)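 Cells grown at 37 °C in complete RPMI 1640 to 80–90% confluence, then serum-starved 12 h. Monolayer scraped with pipette tip, washed twice with PBS, refed complete RPMI 1640 with compound (0.5 or 0.05 uM per legend). Incubated 24 h at 37 °C, then fixed and photographed. Migrated cells counted manually, inhibition expressed relative to untreated (100%). Three independent experiments, 95% CI.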

[4] = tested on: MDA-MB-231; experiment: Antimetastatic activity against human MDA-MB-231 cells assessed as inhibition of cell migration after 10 to 12 hrs by transwell assay; type: functional, cell-based
In short: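 MDA-MB-231 cells (5 × 10⁴) in serum-free medium placed in upper chamber, 10% FBS medium below; compound at fixed concentrations in both chambers. Migration approximately 10 h (legend says 12 h). Non-migrated cells swabbed off, migrated cells fixed in paraformaldehyde 1 h, stained 0.1% crystal violet, counted in 7–8 random fields. Three independent experiments, means with 95% confidence intervals.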

[5] = tested on: MDA-MB-231; experiment: Antimetastatic activity against human MDA-MB-231 cells assessed as inhibition of cell migration at 0.5 uM after 24 hrs by wound healing assay; type: functional, cell-based; in short: as §2
[6] = tested on: MDA-MB-231; experiment: Antimetastatic activity against luciferase-labeled human MDA-MB-231 cells xenografted in nude mouse assessed as reduction in development of lung metastasis at 1 to 5 mg/kg/day, ip administered 1 week prior to tumor implantation measured after 21 days by bioluminescence assay; type: functional, organism-based; conditions: TDE = time-dependent effect
In short: (§3)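 Nude mice randomized into 3 groups (n = 6) and given DMSO or compound at 1.0 or 5.0 mg/kg/day by intraperitoneal injection. Dosing started one week before tail-vein injection of 1 × 10⁶ firefly luciferase-expressing MDA-MB-231 cells in PBS and continued 21 days. Lung metastasis read by bioluminescence photon flux; survival by Kaplan–Meier analysis.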

[7] = tested on: MDA-MB-231; experiment: Cell cycle arrest in human MDA-MB-231 cells assessed as accumulation at G2/M phase at 1 uM by propidium iodide staining-based FACS analysis relative to control; type: functional
[8] = tested on: MDA-MB-231; experiment: Induction of apoptosis in human MDA-MB-231 cells at 0.1 to 1 uM after 48 hrs by annexin V-FITC and propidium iodide staining-based flow cytometric analysis; type: functional, cell-based
In short: (§4)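 Treatment 48 h. Cells washed with cold PBS, resuspended in binding buffer, stained with Annexin V-FITC/PI 15 min. 10,000 stained cells per sample analyzed by flow cytometry.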

[9] = tested on: A549; experiment: Antitumor activity against human A549 cells xenografted in nude mouse assessed as reduction in tumor weight at 5 to 10 mg/kg/day, ip for 28 days; type: functional, organism-based
[10] = tested on: A549; experiment: Induction of apoptosis in human A549 cells at 0.1 to 1 uM after 48 hrs by annexin V-FITC and propidium iodide staining-based flow cytometric analysis; type: functional, cell-based; in short: as §4
[11] = tested on: MDA-MB-231; experiment: Antimetastatic activity against luciferase-labeled human MDA-MB-231 cells xenografted in ip dosed nude mouse assessed as reduction in development of lung metastasis administered 1 week prior to tumor implantation measured after 21 days by bioluminescence assay; type: functional, organism-based; in short: as §3
[12] = tested on: MDA-MB-231; experiment: Antimetastatic activity against luciferase-labeled human MDA-MB-231 cells xenografted in nude mouse assessed as increase in mouse survival at 1 to 5 mg/kg/day, ip administered 1 week prior to tumor implantation measured after 21 days; type: functional, organism-based; in short: as §3
[13] = tested on: Mus musculus; experiment: Toxicity in nude mouse xenografted with human A549 cells assessed as change in body weight at 5 to 10 mg/kg/day, ip for 28 days; type: organism-based; parameters: route intraperitoneal; conditions: in vivo, 672 h
[14] = tested on: A549; experiment: Antitumor activity against human A549 cells xenografted in nude mouse assessed as reduction in tumor volume at 5 to 10 mg/kg/day, ip for 28 days; type: functional, organism-based
[15] = tested on: A549; experiment: Cell cycle arrest in human A549 cells assessed as accumulation at G2/M phase at 1 uM by propidium iodide staining-based FACS analysis relative to control; type: functional
[16] = tested on: Mus musculus; experiment: Toxicity in nude mouse xenografted with luciferase-labeled human MDA-MB-231 cells assessed as change in body weight at 1 to 5 mg/kg/day, ip administered 1 week prior to tumor implantation measured after 21 days; type: organism-based; parameters: route intraperitoneal; conditions: in vivo, 504 h
[17] = tested on: MDA-MB-231; experiment: Antimetastatic activity against luciferase-labeled human MDA-MB-231 cells xenografted in nude mouse assessed as reduction in photon flux in lungs at 5 mg/kg/day, ip administered 1 week prior to tumor implantation measured after 21 days by bioluminescence assay relative to control; type: functional; parameters: scale not given: the % may be the effect or the level left; conditions: route intraperitoneal; in short: as §3

pIC50 [1] | pIC50 [2] | SMILES | also measured
5.75 | 6.14 | COc1ccccc1N1C(=O)CSC1c1cccc(C(=O)NCCc2ccc(O)cc2)c1 (stereo not drawn) | inhibition [3]: Active
< 4.30 | 4.42 | CN(C)c1ccccc1N1C(=O)CSC1c1cccc(Br)c1 (stereo not drawn) | –
< 4.30 | < 4.30 | COc1ccccc1N1C(=O)CSC1c1ccncc1 (stereo not drawn) | –
< 4.30 | < 4.30 | COc1ccccc1N1C(=O)CSC1Cc1ccccc1 (stereo not drawn) | –
< 4.30 | 4.31 | COc1ccccc1N1C(=O)CSC1c1ccc(Br)cc1 (stereo not drawn) | –
4.74 | 5.05 | CCOc1ccc(N2C(=O)CSC2c2cccc(Br)c2)cc1 (stereo not drawn) | –
5.87 | 6.33 | COc1ccccc1N1C(=O)CSC1c1cccc(C(=O)NCCc2ccc(F)cc2)c1 (stereo not drawn) | –
4.86 | 5.09 | COc1ccccc1N1C(=O)CSC1c1cccc(Cl)c1 (stereo not drawn) | –
< 4.30 | < 4.30 | CCN(CC)C(=O)c1cccc(C2SCC(=O)N2c2ccccc2OC)c1 (stereo not drawn) | –
4.57 | 5.00 | O=C1CSC(c2cccc(Br)c2)N1c1cc(Cl)ccc1O (stereo not drawn) | inhibition [5]: inactive
< 4.30 | 4.65 | CNc1ccccc1N1C(=O)CSC1c1cccc(Br)c1 (stereo not drawn) | –
6.64 | 6.68 | COc1ccccc1N1C(=O)CSC1c1cccc(C(=O)NCCc2ccc(Br)cc2)c1 (stereo not drawn) | Activity [6]: tde; Activity [7]: 48.34%; Activity [8]: inactive; Activity [9]: Active; Activity [10]: inactive; pIC50 [3]: > 7.30; Activity [11]: Dose-dependent effect; Activity [12]: Active; Activity [13]: Non-toxic; Activity [14]: Active; pIC50 [4]: 8.00; inhibition [4]: Dose-dependent effect; Activity [15]: 42.4%; Activity [16]: Toxic; Activity [17]: 96.5%
< 4.30 | < 4.30 | COc1ccccc1N1C(=O)CSC1c1cccc(C(=O)N2CCCCC2)c1 (stereo not drawn) | –
< 4.60 | 5.30 | COc1ccccc1N1C(=O)CSC1c1cccc(C(=O)NCc2ccccc2)c1 (stereo not drawn) | –

Further lines, the molecule ahead of its results:

SMILES | pIC50 [1] | pIC50 [2] | also measured
COc1ccccc1N1C(=O)CSC1c1ccccc1 (stereo not drawn) | < 4.30 | < 4.30 | –
COc1ccccc1N1C(=O)CSC1c1cccc(C(=O)NCCc2ccccc2Br)c1 (stereo not drawn) | 4.86 | 5.07 | –
O=C1CSC(c2cccc(Br)c2)N1c1ccccc1 (stereo not drawn) | < 4.30 | < 4.30 | –
COc1ccccc1N1C(=O)CSC1c1cccs1 (stereo not drawn) | < 4.30 | < 4.30 | –
COc1ccccc1N1C(=O)CSC1c1cccc(O)c1 (stereo not drawn) | < 4.30 | < 4.30 | –
O=C1CSC(c2cccc(Br)c2)N1c1cccc(O)c1 (stereo not drawn) | 4.75 | 4.43 | –
COc1ccccc1N1C(=O)CSC1c1ccccc1Br (stereo not drawn) | < 4.30 | 4.50 | –
O=C1CSC(c2cccc(Br)c2)N1c1ccccc1O (stereo not drawn) | 4.49 | 4.86 | –
O=C1CSC(c2cccc(Br)c2)N1CCc1ccccc1 (stereo not drawn) | < 4.30 | 4.68 | –
COc1ccccc1N1C(=O)CSC1c1ccc2ccccc2n1 (stereo not drawn) | < 4.30 | < 4.30 | –
COc1ccccc1N1C(=O)CSC1c1cccc(C(=O)NCCc2ccc(Cl)cc2)c1 (stereo not drawn) | 6.74 | 6.80 | pIC50 [3]: > 7.30; pIC50 [4]: 8.00; inhibition [4]: Dose-dependent effect
O=C1CSC(c2cccc(Br)c2)N1c1nccs1 (stereo not drawn) | < 4.30 | < 4.30 | –
COc1ccccc1N1C(=O)CSC1c1cccc(F)c1 (stereo not drawn) | < 4.30 | < 4.30 | –
COc1ccccc1N1C(=O)CSC1c1cccc(CBr)c1 (stereo not drawn) | < 4.30 | 4.84 | –
COc1ccccc1N1C(=O)CSC1c1cccc(C(=O)O)c1 (stereo not drawn) | < 4.30 | < 4.30 | –
O=C1CSC(c2cccc(Br)c2)N1c1ccc(O)cc1 (stereo not drawn) | < 4.30 | < 4.30 | –
O=C1CSC(c2cccc(Br)c2)N1c1ncccn1 (stereo not drawn) | < 4.30 | < 4.30 | –
COc1ccccc1N1C(=O)CSC1c1cccc(C(=O)NCCc2ccccc2)c1 (stereo not drawn) | < 4.60 | 6.02 | inhibition [3]: Active
COc1cccc(C2SCC(=O)N2c2ccccc2OC)c1 (stereo not drawn) | < 4.30 | < 4.30 | –
COc1ccccc1N1C(=O)CSC1c1cccc(Br)c1 (stereo not drawn) | 5.34 | 5.73 | –
COc1ccccc1N1C(=O)CSC1c1cccc([N+](=O)[O-])c1 (stereo not drawn) | 4.37 | 4.95 | –
COc1ccccc1N1C(=O)CSC1c1cccc(C(=O)Nc2ccccc2)c1 (stereo not drawn) | < 4.60 | < 4.60 | –
C=CCN(CC=C)C(=O)c1cccc(C2SCC(=O)N2c2ccccc2OC)c1 (stereo not drawn) | < 4.30 | < 4.30 | –
COc1ccccc1N1C(=O)CSC1c1cccc(C(=O)NCCCc2ccccc2)c1 (stereo not drawn) | 4.91 | 4.50 | –
COc1cccc(N2C(=O)CSC2c2cccc(Br)c2)c1 (stereo not drawn) | 4.32 | < 4.30 | –
O=C1CSC(c2cccc(Br)c2)N1c1cccc([N+](=O)[O-])c1 (stereo not drawn) | < 4.30 | 4.36 | –
COc1ccc(N2C(=O)CSC2c2cccc(Br)c2)c(OC)c1 (stereo not drawn) | 4.77 | 4.83 | –
COc1ccc(CCNC(=O)c2cccc(C3SCC(=O)N3c3ccccc3OC)c2)cc1 (stereo not drawn) | 7.30 | 6.89 | inhibition [3]: Active
COC(=O)c1cccc(C2SCC(=O)N2c2ccccc2OC)c1 (stereo not drawn) | 4.64 | 6.54 | –
